Source: ChEMBL document CHEMBL1147643 (J Med Chem, 2006)
Positions count from the first letter of the chain named. The source made the active and inactive calls. The rule behind the calls is not given here.

Tests used:
Adenosine receptor A3 [1] = target: T1, Adenosine receptor A3 (Homo sapiens, UniProt P0DMS8, H272E); assay: Displacement of [125I]I-AB-MECA from human adenosine A3 receptor H272E mutant expressed in COS7 cells; type: cell-based, COS-7
Adenosine receptor A3 [2] = target: T2, Adenosine receptor A3 (Homo sapiens, UniProt P0DMS8); assay: Displacement of [125I]I-AB-MECA from wild type adenosine A3 receptor expressed in COS7 cells; type: cell-based, COS-7
T2 sequence (P0DMS8 whole entry): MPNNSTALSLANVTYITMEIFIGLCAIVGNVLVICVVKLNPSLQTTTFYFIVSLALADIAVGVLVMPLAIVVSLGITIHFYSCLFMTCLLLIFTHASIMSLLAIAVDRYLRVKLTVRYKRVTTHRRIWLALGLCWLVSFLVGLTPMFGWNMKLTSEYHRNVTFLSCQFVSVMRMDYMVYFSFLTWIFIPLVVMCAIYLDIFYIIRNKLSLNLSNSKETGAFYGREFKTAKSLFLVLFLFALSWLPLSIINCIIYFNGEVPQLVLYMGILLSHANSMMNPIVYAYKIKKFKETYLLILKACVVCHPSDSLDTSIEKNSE

Adenosine receptor A3 [3] = target: Adenosine receptor A3 (Homo sapiens, UniProt P0DMS8, Q167E); assay: Displacement of [125I]I-AB-MECA from human adenosine A3 receptor Q167E mutant expressed in COS7 cells; type: cell-based, COS-7
How it was run: (§1)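 Receptor cDNA, wild-type or mutant with mutations confirmed by sequencing, transiently transfected into COS-7 cells with Lipofectamine 2000. […] Displacement of agonist radioligand [125I]I-AB-MECA measured; Ki values derived.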

Adenosine receptor A3 [4] = target: Adenosine receptor A3 (Homo sapiens, UniProt P0DMS8, T94A); assay: Displacement of [125I]I-AB-MECA from human adenosine A3 receptor T94A mutant expressed in COS7 cells; type: cell-based, COS-7; how it was run: as §1
Adenosine receptor A3 [5] = target: Adenosine receptor A3 (Homo sapiens, UniProt P0DMS8, H272D); assay: Displacement of [125I]I-AB-MECA from human adenosine A3 receptor H272D mutant expressed in COS7 cells; type: cell-based, COS-7; how it was run: as §1
Adenosine receptor A3 [6] = target: Adenosine receptor A3 (Homo sapiens, UniProt P0DMS8, T94E); assay: Displacement of [125I]I-AB-MECA from human adenosine A3 receptor T94E mutant expressed in COS7 cells; type: cell-based, COS-7; how it was run: as §1
[7] = test system: T3, Adenosine receptor A3 (Homo sapiens), P0DMS8 [H272E]; assay: (§2) Activity against human adenosine A3 receptor H272E mutant expressed in COS7 cells as measured by accumulation of inositol phosphate by PLC assay; type: functional, cell-based; conditions: COS-7
T3 sequence (whole entry): T2 sequence (P0DMS8 whole entry) with H272E

[8] = target: T4, Adenosine receptor A3 (Homo sapiens) (UniProt P0DMS8); assay: Activity against human wild type adenosine A3 receptor expressed in COS7 cells as measured by accumulation of inositol phosphate by PLC assay; type: functional, cell-based; conditions: COS-7
T4 sequence (whole entry): T2 sequence (P0DMS8 whole entry)

[9] = target: Adenosine receptor A2a (Homo sapiens) (UniProt P29274); assay: Inhibition of human adenosine A2A receptor expressed in CHO cells at 10 uM; type: cell-based
[10] = test system: T3, Adenosine receptor A3 (Homo sapiens), P0DMS8 [H272E]; assay: Inhibition of [125I]I-AB-MECA binding to human adenosine A3 receptor H272E mutant expressed in COS7 cells at 10 uM; type: cell-based; conditions: COS-7
[11] = target: T5, Adenosine receptor A1 (Homo sapiens) (UniProt P30542); assay: Inhibition of human adenosine A1 receptor expressed in CHO cells at 10 uM; type: cell-based
T5 sequence (whole entry): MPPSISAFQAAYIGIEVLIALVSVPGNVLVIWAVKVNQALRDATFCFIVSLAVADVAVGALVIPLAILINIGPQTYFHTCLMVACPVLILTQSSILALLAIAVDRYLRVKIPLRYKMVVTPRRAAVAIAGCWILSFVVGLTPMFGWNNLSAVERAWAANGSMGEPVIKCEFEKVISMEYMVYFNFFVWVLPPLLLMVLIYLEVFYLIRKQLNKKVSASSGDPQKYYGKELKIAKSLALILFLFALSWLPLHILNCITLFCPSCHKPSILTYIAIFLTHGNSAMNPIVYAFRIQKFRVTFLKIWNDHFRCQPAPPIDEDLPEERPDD

[12] = target: T4, Adenosine receptor A3 (Homo sapiens); assay: Inhibition of [125I]I-AB-MECA binding to wild type adenosine A3 receptor expressed in COS7 cells at 10 uM; type: cell-based; conditions: COS-7
[13] = target: T6, Adenosine receptor A2b (Homo sapiens) (UniProt P29275); assay: Activity against adenosine A2B receptor expressed in CHO cells by stimulation of cAMP production at 10 uM; type: functional, cell-based
T6 sequence (whole entry): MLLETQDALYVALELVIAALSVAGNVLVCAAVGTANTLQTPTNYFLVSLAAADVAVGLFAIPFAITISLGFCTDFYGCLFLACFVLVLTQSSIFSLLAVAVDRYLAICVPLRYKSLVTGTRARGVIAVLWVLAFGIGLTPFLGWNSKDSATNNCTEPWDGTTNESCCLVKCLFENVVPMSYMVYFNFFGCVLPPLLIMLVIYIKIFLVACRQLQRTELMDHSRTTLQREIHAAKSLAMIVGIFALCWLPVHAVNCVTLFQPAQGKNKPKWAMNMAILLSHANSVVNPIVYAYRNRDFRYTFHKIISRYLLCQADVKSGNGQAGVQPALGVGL

Adenosine receptor A3 [14] = target: T1, Adenosine receptor A3; assay: as §2; type: functional, cell-based, COS-7

Adenosine receptor A3 (Homo sapiens, UniProt P0DMS8, H272D), sequence (P0DMS8 whole entry H272D): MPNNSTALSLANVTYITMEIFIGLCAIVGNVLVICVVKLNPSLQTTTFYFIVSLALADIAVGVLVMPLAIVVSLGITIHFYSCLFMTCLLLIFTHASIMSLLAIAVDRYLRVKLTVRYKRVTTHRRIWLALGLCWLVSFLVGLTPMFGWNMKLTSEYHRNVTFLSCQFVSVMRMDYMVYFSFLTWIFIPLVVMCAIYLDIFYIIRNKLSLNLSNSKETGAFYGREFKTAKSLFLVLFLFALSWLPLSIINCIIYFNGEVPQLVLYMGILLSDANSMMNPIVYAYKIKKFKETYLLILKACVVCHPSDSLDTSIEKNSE
Adenosine receptor A3 (Homo sapiens, UniProt P0DMS8, T94A), sequence (P0DMS8 whole entry T94A): as the sequence (P0DMS8 whole entry H272D) above, with T94A, D272H counted along it
Adenosine receptor A3 (Homo sapiens, UniProt P0DMS8, T94E), sequence (P0DMS8 whole entry T94E): as the sequence (P0DMS8 whole entry H272D) above, with T94E, D272H counted along it
Adenosine receptor A3 (Homo sapiens, UniProt P0DMS8, Q167E), sequence (P0DMS8 whole entry Q167E): as the sequence (P0DMS8 whole entry H272D) above, with Q167E, D272H counted along it
Adenosine receptor A2a (Homo sapiens), sequence (P29274 whole entry): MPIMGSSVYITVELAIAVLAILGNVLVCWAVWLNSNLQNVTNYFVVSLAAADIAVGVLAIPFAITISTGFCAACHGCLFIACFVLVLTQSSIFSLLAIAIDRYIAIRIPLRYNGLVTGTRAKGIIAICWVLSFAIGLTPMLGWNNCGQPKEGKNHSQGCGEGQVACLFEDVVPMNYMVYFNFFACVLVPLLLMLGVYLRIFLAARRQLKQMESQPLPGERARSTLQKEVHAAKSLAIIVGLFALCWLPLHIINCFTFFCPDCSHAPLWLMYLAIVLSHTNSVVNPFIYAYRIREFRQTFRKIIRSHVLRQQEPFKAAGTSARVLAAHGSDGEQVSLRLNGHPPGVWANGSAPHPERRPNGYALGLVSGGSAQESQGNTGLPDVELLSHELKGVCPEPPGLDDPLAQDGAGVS
T1 sequence (P0DMS8 whole entry H272E): as the sequence (P0DMS8 whole entry H272D) above, with D272E counted along it

| SMILES | Ki (Adenosine receptor A3 [1]) [µM] | Ki (Adenosine receptor A3 [2]) [µM] | Ki (Adenosine receptor A3 [3]) [µM] | Ki (Adenosine receptor A3 [4]) [µM] | Ki (Adenosine receptor A3 [5]) [µM] | Ki (Adenosine receptor A3 [6]) [µM] | Activity [7] | Activity [8] | inhibition [9] [%] | inhibition [10] [%] | inhibition [11] [%] | inhibition [12] [%] | Activity [13] | EC50 (Adenosine receptor A3 [14]) [µM] |
| --- | --- | --- | --- | --- | --- | --- | --- | --- | --- | --- | --- | --- | --- | --- |
| NNC(=O)[C@H]1O[C@@H](n2cnc3c(N)ncnc32)[C@H](O)[C@@H]1O | > 10 | 1.5 | – | – | – | – | – | – | – | – | – | – | – | – |
| CNC(=O)[C@H]1O[C@@H](n2cnc3c(NC)ncnc32)[C@H](O)[C@@H]1NC(N)=O | – | – | – | – | – | – | – | – | < 10 | 7 | < 10 | 7 | – | – |
| CNc1ncnc2c1ncn2[C@@H]1O[C@H](CO)[C@@H](NC(N)=O)[C@H]1O | – | – | – | – | – | – | – | – | < 10 | 30 | < 10 | 3 | – | – |
| COc1ccc(Cl)cc1CNc1ncnc2c1ncn2[C@@H]1O[C@H](CO)[C@@H](CN)[C@H]1O | 0.709 | 13.8 | > 10 | 9.8 | 2 | > 10 | – | – | – | – | – | – | – | – |
| CC(=O)NC[C@H]1[C@@H](O)[C@H](n2cnc3c(NCc4cccc(I)c4)ncnc32)O[C@@H]1CO | 0.7 | > 10 | > 10 | > 10 | 1 | > 10 | – | – | – | – | – | 15 | – | – |
| CNC(=O)[C@H]1O[C@@H](n2cnc3c(NCc4cccc(I)c4)ncnc32)[C@H](O)[C@@H]1NC(N)=O | 2.7 | – | – | – | – | – | – | – | < 10 | – | < 10 | 5 | – | – |
| NC[C@H]1[C@@H](O)[C@H](n2cnc3c(N)ncnc32)O[C@@H]1CO | – | – | – | – | – | – | – | – | – | 2 | – | 3 | – | – |

Further lines, results first:

| Ki (Adenosine receptor A3 [1]) [µM] | Ki (Adenosine receptor A3 [2]) [µM] | Ki (Adenosine receptor A3 [3]) [µM] | Ki (Adenosine receptor A3 [4]) [µM] | Ki (Adenosine receptor A3 [5]) [µM] | Ki (Adenosine receptor A3 [6]) [µM] | Activity [7] | Activity [8] | inhibition [9] [%] | inhibition [10] [%] | inhibition [11] [%] | inhibition [12] [%] | Activity [13] | EC50 (Adenosine receptor A3 [14]) [µM] | SMILES |
| --- | --- | --- | --- | --- | --- | --- | --- | --- | --- | --- | --- | --- | --- | --- |
| 0.61 | 9.5 | > 10 | 10.7 | 0.85 | 10 | – | – | – | – | – | – | – | – | NC[C@H]1[C@@H](O)[C@H](n2cnc3c(NCc4cccc(I)c4)ncnc32)O[C@@H]1CO |
| 0.186 | 2.26 | – | 1.37 | 0.14 | 2 | inactive | inactive | – | – | – | – | – | – | CNC(=O)[C@H]1O[C@@H](n2cnc3c(NCc4cccc(I)c4)ncnc32)[C@H](O)[C@@H]1N=[N+]=[N-] |
| 0.2 | – | – | – | – | – | – | – | < 10 | – | 34 | 47 | – | – | NC(=O)N[C@H]1[C@@H](O)[C@H](n2cnc3c(NCc4cccc(I)c4)nc(Cl)nc32)O[C@@H]1CO |
| 0.22 | > 10 | > 100 | > 10 | 0.47 | > 10 | – | – | < 10 | – | < 10 | 9 | inactive | 0.18 | NC(=O)N[C@H]1[C@@H](O)[C@H](n2cnc3c(NCc4cccc(I)c4)ncnc32)O[C@@H]1CO |
| 0.592 | 0.557 | 7.2 | – | 0.39 | 0.85 | – | – | – | – | – | – | – | – | CNC(=O)[C@H]1O[C@@H](n2cnc3c(NCc4cc(Cl)ccc4OC)ncnc32)[C@H](O)[C@@H]1CN |
| 0.23 | 0.022 | – | – | – | – | inactive | inactive | – | – | – | – | – | – | [N-]=[N+]=NC[C@H]1S[C@@H](n2cnc3c(NCc4cccc(I)c4)ncnc32)[C@H](O)[C@@H]1O |
| 0.185 | 0.137 | 0.57 | 0.12 | 0.12 | 0.11 | – | – | – | – | – | – | – | – | CNC(=O)[C@H]1O[C@@H](n2cnc3c(NCc4cccc(I)c4)ncnc32)[C@H](O)[C@@H]1CN |
